Test [1] has as its system MV4-11. In words: Antiproliferative activity against human MV4-11 cells after 72 hrs by MTT assay. Format: functional, cell-based. The note with it: MV4-11, 72 h. In general terms: Formazan colour is commonly taken as a measure of viable cells.
In test [2] the test system is MV4-11. The test can be described thus: Induction of apoptosis in human MV4-11 cells assessed as necrotic cells at 40 nM after 48 hrs by Annexin V-FITC/propidium iodide staining-based flow cytometric analysis (reference value: 0.17%). In kind it is functional. Background: In flow cytometry, cells or beads pass a laser one at a time.
Test [3] addresses T1, PI3-kinase p110-alpha/p85-alpha (Homo sapiens) (UniProt P27986+P42336). The test can be described thus: Inhibition of recombinant human full length N-terminal His-tagged/untagged p110alpha/p85alpha expressed in baculovirus expression system at 100 nM using PIP2 as substrate after 1 hr by Kinase-Glo reagent-based assay relative to control. The essentials: (§1)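 PI3Kα (p110α/p85α) incubated with PIP2 substrate and ATP in kinase buffer for 1 h at room temperature. Kinase-Glo reagent was then added for 15 min before luminescence read-out. Inhibition rate at 100 or 1000 nM is the mean of at least two experiments.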

For test [4], the system named is MV4-11. The test can be described thus: Induction of apoptosis in human MV4-11 cells assessed as necrotic cells at 10 nM after 48 hrs by Annexin V-FITC/propidium iodide staining-based flow cytometric analysis (reference value: 0.17%). Format: functional.
Test [5] relates to MM1.S. In words: Induction of apoptosis in human MM1S cells assessed as early apoptotic cells at 80 nM after 48 hrs by Annexin V-FITC/propidium iodide staining-based flow cytometric analysis (reference value: 0.38%). Format: functional.
Test [6] has as its system MV4-11. In words: Cell cycle arrest in human MV4-11 cells assessed as accumulation at G2/M phase at 1.25 nM after 24 hrs by propidium iodide/RNase staining-based FACS analysis (reference value: 18.79%). Format: functional.
In test [7] the test system is MM1.S. The test can be described thus: Cell cycle arrest in human MM1S cells assessed as accumulation at G2/M phase at 5 nM after 24 hrs by propidium iodide/RNase staining-based FACS analysis (reference value: 26.29%). In kind it is functional.
Test [8] concerns the target T1, PI3-kinase p110-alpha/p85-alpha (Homo sapiens). In words: Inhibition of recombinant human full length N-terminal His-tagged/untagged p110alpha/p85alpha expressed in baculovirus expression system at 1000 nM using PIP2 as substrate after 1 hr by Kinase-Glo reagent-based assay relative to control. Summed up: as §1
Test [9] addresses FKBP12A/mTOR (Homo sapiens) (UniProt P62942+P42345). In words: Inhibition of human recombinant MTOR/FKBP12 expressed in mammalian expression system assessed as residual activity at 1 uM. Summed up: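 Radiometric kinase panel (99 kinases) run at 1 μM inhibitor in duplicate with [γ-33P]ATP, kinase-specific buffer and substrate at room temperature. The reaction was started with Mg/ATP and stopped with 0.5% phosphoric acid, then spotted on P30 filtermat, washed and scintillation counted. Results are expressed as % remaining activity versus DMSO control.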

Active and inactive are the calls of the source. The rule behind the calls is not given here.

Chain of FKBP12A/mTOR (Homo sapiens) (P62942 2-108 limits assumed, other chains not shown): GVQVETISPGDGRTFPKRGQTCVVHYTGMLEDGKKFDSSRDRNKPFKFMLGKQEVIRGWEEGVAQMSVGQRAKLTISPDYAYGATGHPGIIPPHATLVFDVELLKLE

As to `C[C@@H]1CN(C(=O)Nc2ccc(-c3nc(N4CCOCC4)c4cnn(CCCCCCC(=O)NO)c4n3)cc2)CCO1`, in the test with MV4-11 [1], it took 4.05 nM to reach half-maximal inhibition (IC50). The Activity turned out to be 2.05% in the test on MV4-11 [2]; 0.14% with MV4-11 [4]; 7.95% with MM1.S [5]; 18.99% with MV4-11 [6]; 24.4% in the test on MM1.S [7]. In addition, the inhibition (usually how much of the control response was suppressed) in test [3] came to 28.3%; in [8], 57.3%. The inhibition result in [9] is “Active”.

The values above are taken from ChEMBL document CHEMBL4411315, “Discovery of Novel Dual Histone Deacetylase and Mammalian Target of Rapamycin Target Inhibitors as a Promising Strategy for Cancer Therapy” (J Med Chem, 2019).
